Experimental data gathered from unrelated publications.
Lines come from different studies, so protocols differ.
LRRK2: Leucine-rich repeat serine/threonine-protein kinase 2 (LRRK2, Homo sapiens, UniProt Q5S007)
LRRK2 G2019S: Leucine-rich repeat serine/threonine-protein kinase 2 (LRRK2, Homo sapiens, UniProt Q5S007, G2019S)

SMILES	target	effect on	mode	technique	tested at	quantity	result
CC(C)S(=O)(=O)c1ccc2nccc(Nc3ccc4sc(C5CCCC5)nc4c3)c2c1	LRRK2	enzyme activity	inhibitor	–	1 µM	activity vs control	120%
CN1CCN(C(=O)c2ccc(NC(=O)Nc3ccc(N(C)c4ccnc(Nc5ccc(CS(C)(=O)=O)cc5)n4)cc3)cc2)CC1	LRRK2 G2019S	binding	–	–	1 µM	remaining binding	71%
CNS(=O)(=O)c1ccc(Nc2ncc(C(F)(F)F)c(N3CCC[C@](C)(O)C3)n2)c(C)c1	LRRK2	binding	–	competition with immobilised ligand	1 µM	remaining binding	12%
CCCCC(=O)Nc1ccc(-c2ccc3ncn(CCC)c(=O)c3c2)cn1	LRRK2	binding	–	competition with immobilised ligand	0.5 µM	remaining binding	100%
Cc1cc(S(=O)(=O)N[C@H]2CC[C@H](CN3CCN(c4ccc(C5CCC(=O)NC5=O)cc4F)CC3)CC2)ccc1Nc1ncc(C(F)(F)F)c(N2CCC[C@](C)(O)C2)n1 (stereo partly drawn)	LRRK2 G2019S	binding	–	competition with immobilised ligand	1 µM	remaining binding	4%
C[C@H]1CC[C@H](n2c3cnccc3c3cnc(Nc4ccc5c(n4)CCN(C(=O)CO)C5)nc32)CC1	LRRK2	cell-free assay	–	–	1 µM	remaining signal	28%
C=CC(=O)N1CCC[C@@H](n2nc(-c3ccc(Oc4ccccc4)cc3)c3c(N)ncnc32)C1	LRRK2 G2019S	enzyme activity	inhibitor	–	1 µM	inhibition	23%
Cc1ccc(NC(=O)c2ccnc(C(F)(F)F)c2)cc1-c1cc(OCCO)nc(N2CCOCC2)c1	LRRK2	binding	–	–	1 µM	remaining binding	100%
C[C@]1(O)CCCN(c2nc(Nc3ccc(S(=O)(=O)N[C@H]4CC[C@H](CN5CCN(c6ccc(C7CCC(=O)NC7=O)cc6F)CC5)CC4)cc3Cl)ncc2C(F)(F)F)C1 (stereo partly drawn)	LRRK2	binding	–	competition with immobilised ligand	1 µM	remaining binding	21%
C1=C/COCc2cc(ccc2OCCN2CCCC2)Nc2nccc(n2)-c2cccc(c2)COC/1	LRRK2	binding	–	–	0.1 µM	remaining binding	100%
C[C@]1(O)CCCN(c2nc(Nc3ccc(S(=O)(=O)N[C@H]4CC[C@H](CN5CCN(c6ccc(C7CCC(=O)NC7=O)cc6F)CC5)CC4)cc3F)ncc2C(F)(F)F)C1 (stereo partly drawn)	LRRK2 G2019S	binding	–	competition with immobilised ligand	1 µM	remaining binding	39%
COc1ccc2[nH]c3c4[nH]c5ccc(OC)cc5c4c4c(c3c2c1)C(=O)NC4=O	LRRK2	binding	–	–	1 µM	remaining binding	2.8%
